Laboratory results published in ChEMBL document CHEMBL1138091, “Privileged structure based ligands for melanocortin-4 receptors--aliphatic piperazine derivatives” (Bioorg Med Chem Lett, 2006).

These compounds were tested against Melanocortin receptor 4 (Homo sapiens, UniProt P32245) (assay: Inhibition of [125I]NDP-alpha-MSH binding to human MC4R transfected in HEK293 cells).
Melanocortin receptor 4, sequence (P32245 whole entry): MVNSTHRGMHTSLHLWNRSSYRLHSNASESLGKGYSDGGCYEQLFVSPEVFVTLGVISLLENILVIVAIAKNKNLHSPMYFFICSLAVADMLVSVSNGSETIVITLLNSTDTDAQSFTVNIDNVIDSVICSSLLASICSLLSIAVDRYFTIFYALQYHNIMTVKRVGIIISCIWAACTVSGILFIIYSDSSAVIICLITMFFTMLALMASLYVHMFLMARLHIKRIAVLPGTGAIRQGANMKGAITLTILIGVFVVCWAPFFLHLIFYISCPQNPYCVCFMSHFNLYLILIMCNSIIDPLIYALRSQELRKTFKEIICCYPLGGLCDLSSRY
Type: cell-based
Procedure, shortened: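 Competition binding against ¹²⁵I-NDP-α-MSH on HEK293 cells stably expressing human MC4 receptor; affinity taken from inhibition of radioligand binding. Each value is the mean of at least two determinations, with the binding assay's average error given as 15%.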
A Ki of 3 nM was found for `CCN(CC)CC(C1CCCCC1)N1CCN(C(=O)[C@@H](Cc2ccc(Cl)cc2)NC(=O)CC2Cc3ccccc3N2)CC1` (stereo in doubt; 28) in this work. A Ki of 10 nM was found for `O=C(CC1Cc2ccccc2N1)N[C@H](Cc1ccc(Cl)cc1)C(=O)N1CCN(C(CN2C(=O)CCC2=O)C2CCCCC2)CC1` (stereo in doubt; 36) in this work. A Ki of 18 nM was found for `CC(C)CC(CC(C)C)N1CCN(C(=O)[C@@H](Cc2ccc(Cl)cc2)NC(=O)CC2Cc3ccccc3N2)CC1` (some centres not stated) in this work. A Ki of 13 nM was found for `CCN(CC)CC(C1CCCCCC1)N1CCN(C(=O)[C@@H](Cc2ccc(Cl)cc2)NC(=O)[C@H]2Cc3ccccc3CN2)CC1` (some centres not stated) in this work. A Ki of 5 nM was found for `CCN(CC)CC(CC1CCCCC1)N1CCN(C(=O)[C@@H](Cc2ccc(Cl)cc2)NC(=O)CC2Cc3ccccc3N2)CC1` (some centres not stated) in this work. A Ki of 4 nM was found for `CCN(CC)CC(C1CCCCC1)N1CCN(C(=O)[C@@H](Cc2ccc(Cl)cc2)NC(=O)[C@H]2Cc3ccccc3CN2)CC1` (some centres not stated) in this work. A Ki of 18 nM was found for `O=C(CC1Cc2ccccc2N1)N[C@H](Cc1ccc(Cl)cc1)C(=O)N1CCN(C(CN2C(=O)CCC2=O)C2CCCCC2)CC1` (stereo in doubt; 36b) in this work. A Ki of 3430 nM was found for `CCN(CC)CC(C)N1CCN(C(=O)[C@@H](Cc2ccc(Cl)cc2)NC(=O)[C@H]2Cc3ccccc3CN2)CC1` (some centres not stated) in this work. A Ki of 6 nM was found for `CCN(CC(C1CCCCC1)N1CCN(C(=O)[C@@H](Cc2ccc(Cl)cc2)NC(=O)CC2Cc3ccccc3N2)CC1)S(C)(=O)=O` (stereo in doubt; 34a) in this work. A Ki of 26 nM was found for `CS(=O)(=O)NCC(C1CCCCC1)N1CCN(C(=O)[C@@H](Cc2ccc(Cl)cc2)NC(=O)CC2Cc3ccccc3N2)CC1` (some centres not stated) in this work. A Ki of 4 nM was found for `CCN(CC)CC(C1CCCC1)N1CCN(C(=O)[C@@H](Cc2ccc(Cl)cc2)NC(=O)[C@H]2Cc3ccccc3CN2)CC1` (some centres not stated) in this work. A Ki of 8 nM was found for `CCN(CC(C1CCCCC1)N1CCN(C(=O)[C@@H](Cc2ccc(Cl)cc2)NC(=O)CC2Cc3ccccc3N2)CC1)C(C)=O` (stereo in doubt; 35) in this work. A Ki of 10 nM was found for `O=C(CC1Cc2ccccc2N1)N[C@H](Cc1ccc(Cl)cc1)C(=O)N1CCN(C(CN2C(=O)CCC2=O)C2CCCCC2)CC1` (stereo in doubt; 36a) in this work. A Ki of 54 nM was found for `CC(C)CC(C1CCCCC1)N1CCN(C(=O)[C@@H](Cc2ccc(Cl)cc2)NC(=O)CC2Cc3ccccc3N2)CC1` (some centres not stated) in this work. A Ki of 10 nM was found for `O=C(CC1Cc2ccccc2N1)N[C@H](Cc1ccc(Cl)cc1)C(=O)N1CCN(C(CC2CCCCC2)CN2CCOCC2)CC1` (some centres not stated) in this work. A Ki of 35 nM was found for `O=C(CC1Cc2ccccc2N1)N[C@H](Cc1ccc(Cl)cc1)C(=O)N1CCN(C(C2CCCCC2)C2CCCCC2)CC1` (some centres not stated) in this work. A Ki of 3 nM was found for `CCN(CC(C1CCCCC1)N1CCN(C(=O)[C@@H](Cc2ccc(Cl)cc2)NC(=O)CC2Cc3ccccc3N2)CC1)C(C)=O` (stereo in doubt; 35b) in this work. A Ki of 326 nM was found for `O=C(CC1Cc2ccccc2N1)N[C@H](Cc1ccc(Cl)cc1)C(=O)N1CCN(C(CC2CCCCC2)CC2CCCCC2)CC1` (some centres not stated) in this work. A Ki of 20 nM was found for `CCN(CC)CC(c1ccccc1F)N1CCN(C(=O)[C@@H](Cc2ccc(Cl)cc2)NC(=O)[C@H]2Cc3ccccc3CN2)CC1` (some centres not stated) in this work. A Ki of 7 nM was found for `CCN(CC(C1CCCCC1)N1CCN(C(=O)[C@@H](Cc2ccc(Cl)cc2)NC(=O)n2cc3ccccc3c2)CC1)S(C)(=O)=O` (some centres not stated) in this work. A Ki of 13 nM was found for `CCN(CC)CC(CC1CCCCC1)N1CCN(C(=O)[C@@H](Cc2ccc(Cl)cc2)NC(=O)[C@H]2Cc3ccccc3CN2)CC1` (some centres not stated) in this work. A Ki of 2 nM was found for `CCN(CC(C1CCCCC1)N1CCN(C(=O)[C@@H](Cc2ccc(Cl)cc2)NC(=O)CC2Cc3ccccc3N2)CC1)C(C)=O` (stereo in doubt; 35a) in this work. A Ki of 148 nM was found for `CCN(CC)C(=O)C(C1CCCCC1)N1CCN(C(=O)[C@@H](Cc2ccc(Cl)cc2)NC(=O)CC2Cc3ccccc3N2)CC1` (some centres not stated) in this work. A Ki of 3 nM was found for `CCN(CC(C1CCCCC1)N1CCN(C(=O)[C@@H](Cc2ccc(Cl)cc2)NC(=O)CC2Cc3ccccc3N2)CC1)S(C)(=O)=O` (stereo in doubt; 34) in this work. A Ki of 70 nM was found for `CCN(CC)CC1(N2CCN(C(=O)[C@@H](Cc3ccc(Cl)cc3)NC(=O)[C@H]3Cc4ccccc4CN3)CC2)CCCC1` in this work. A Ki of 5 nM was found for `CCN(CC)CC(C1CCCCC1)N1CCN(C(=O)[C@@H](Cc2ccc(Cl)cc2)NC(=O)CC2Cc3ccccc3N2)CC1` (stereo in doubt; 28b) in this work. A Ki of 3 nM was found for `CCN(CC)CC(C1CCCCC1)N1CCN(C(=O)[C@@H](Cc2ccc(Cl)cc2)NC(=O)CC2Cc3ccccc3N2)CC1` (stereo in doubt; 28a) in this work.
